The text below walks through data of ChEMBL document CHEMBL1122299, “Potential cerebral perfusion agents: synthesis and evaluation of a radioiodinated vinylalkylbarbituric acid analogue” (J Med Chem, 1983).

For one assay, the species on record is Rattus norvegicus. Nature of the assay: Uptake in the thyroid or any of the other tissues tested in rats; NS- No significant activity. Type of assay: functional, organism-based. The conditions noted are these: Thyroid gland. In short, it runs like this: (§1)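 Female Fischer 344 rats (10–12 weeks, 170–200 g, food and water ad libitum) received 7.95 μCi of the 125I-labeled barbiturate (sp act ~155 mCi/mmol) in filtered pH 7.4 phosphate buffer via lateral tail vein under ether anesthesia. Four rats per time point were killed at 2 min to 1 day. Thyroid and other organs were excised, rinsed, blotted, weighed and gamma-counted as % injected dose/g.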

The nature of assay [1]: In vivo deiodination was determined; Resistant. Type of assay: functional, organism-based. In short, it runs like this:
as §1

Activity calls are given as the source filed them. No cut-off for these calls is given here.

As for `CCOC(=O)C(CC)(CCC/C=C/I)C(=O)O` (configuration not stated), in the assay listed under Rattus norvegicus, the outcome was inactive. In addition, the Activity entry in assay [1] is on record as “Resistant”.
